# Results as given in ChEMBL document CHEMBL1141368, “Identification of a nonpeptidic and conformationally restricted bradykinin B1 receptor antagonist with anti-inflammatory activity” (J Med Chem, 2007).
# How the values were obtained:
# Rattus norvegicus [1] = experiment: Reduction of edema formation in rat reverse passive arthus model at 3 mg/kg, po; assay type: ADME, organism-based; design: dose 3 mg/kg, route oral; settings: in vivo
# B1 bradykinin receptor [2] = biological target: T1, B1 bradykinin receptor (Homo sapiens, UniProt P46663); experiment: Displacement of [3H]DAK from human bradykinin B1 receptor expressed in CHO-D cells; assay type: cell-based
# T1 sequence (P46663 whole entry): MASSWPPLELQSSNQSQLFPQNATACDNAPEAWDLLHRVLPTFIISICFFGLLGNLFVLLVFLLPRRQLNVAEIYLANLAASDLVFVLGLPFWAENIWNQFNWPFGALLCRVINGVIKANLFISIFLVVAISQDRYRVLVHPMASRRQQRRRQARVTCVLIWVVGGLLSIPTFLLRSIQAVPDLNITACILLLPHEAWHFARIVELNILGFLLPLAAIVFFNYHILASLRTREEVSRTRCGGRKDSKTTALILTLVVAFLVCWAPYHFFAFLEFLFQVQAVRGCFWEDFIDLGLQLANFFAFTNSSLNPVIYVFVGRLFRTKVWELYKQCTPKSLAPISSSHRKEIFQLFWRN
# B1 bradykinin receptor [3] = biological target: T1, B1 bradykinin receptor; experiment: Antagonistic activity at human bradykinin B1 receptor expressed in CHO cells assessed as effect on DAK-mediated calcium mobilization; assay type: functional, cell-based
# In short: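 B1 receptor cDNA transfected into CHO cells; antagonist potency given as IC50 ± SEM with the number of determinations (n).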
# B2 bradykinin receptor = biological target: T2, B2 bradykinin receptor (Homo sapiens, UniProt P30411); experiment: Displacement of [3H]bradykinin from human bradykinin B2 receptor expressed in CHO-K1 cells; assay type: cell-based
# T2 sequence (P30411 whole entry): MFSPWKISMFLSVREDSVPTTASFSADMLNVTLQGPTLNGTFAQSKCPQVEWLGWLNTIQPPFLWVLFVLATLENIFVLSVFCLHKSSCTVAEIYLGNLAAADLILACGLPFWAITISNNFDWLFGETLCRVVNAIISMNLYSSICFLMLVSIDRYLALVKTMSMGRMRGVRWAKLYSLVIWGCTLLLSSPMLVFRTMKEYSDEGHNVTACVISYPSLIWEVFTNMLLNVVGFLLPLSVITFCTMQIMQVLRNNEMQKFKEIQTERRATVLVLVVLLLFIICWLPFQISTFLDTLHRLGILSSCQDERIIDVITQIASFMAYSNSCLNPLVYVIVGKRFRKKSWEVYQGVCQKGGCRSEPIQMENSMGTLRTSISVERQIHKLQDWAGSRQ
# [4] = Clearance in rat at 10 mg/kg, sc; assay type: ADME, organism-based; design: dose 10 mg/kg, route subcutaneous; settings: in vivo
# [5] = Volume of distribution in rat at 1 mg/kg, iv; assay type: ADME, organism-based; design: dose 1 mg/kg, route intravenous; settings: in vivo, read-out: Vss
# Plasma = experiment: Fraction unbound in rat plasma; assay type: ADME, cell-free
# [6] = Bioavailability in rat at 10 mg/kg, sc; assay type: ADME, organism-based; settings: in vivo
# Rattus norvegicus [7] = experiment: Reduction of exudates volume in rat reverse passive arthus model at 60 mg/kg, sc relative to control; assay type: functional; design: scale not given: the % may be the effect or the level left; settings: route subcutaneous
# In short: (§1)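 Reverse passive Arthus inflammation model in rats; drug given s.c. at 30, 60 or 90 mg/kg; exudate volume expressed relative to saline-treated animals and tested for statistical significance.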
# [8] = Cmax in rat at 10 mg/kg, sc; assay type: ADME, organism-based; design: dose 10 mg/kg, route subcutaneous; settings: in vivo
# [9] = AUC (0-t) in rat at 10 mg/kg, sc; assay type: ADME, organism-based; design: dose 10 mg/kg, route subcutaneous; settings: plasma
# [10] = AUC (0-inf) in rat at 10 mg/kg, sc; assay type: ADME, organism-based; design: time infinity, dose 10 mg/kg, route subcutaneous; settings: plasma
# Rattus norvegicus [11] = experiment: Reduction of exudates volume in rat reverse passive arthus model at 90 mg/kg, sc relative to control; assay type: functional; design: scale not given: the % may be the effect or the level left; settings: route subcutaneous; in short: as §1
# [12] = Half life in rat at 10 mg/kg, sc; assay type: ADME, organism-based; design: dose 10 mg/kg, route subcutaneous; settings: in vivo
# [13] = Mean residence time in rat at 1 mg/kg, iv; assay type: ADME, organism-based; design: dose 1 mg/kg, route intravenous; settings: in vivo
# [14] = Tmax in rat at 10 mg/kg, sc; assay type: ADME, organism-based; design: dose 10 mg/kg, route subcutaneous; settings: in vivo
# Rattus norvegicus [15] = experiment: Relevant drug concentration for 5-6 hrs in rat at 90 mg/kg, sc; assay type: ADME, organism-based; design: dose 90 mg/kg, route subcutaneous; settings: in vivo
# [16] = AUC (0-inf) in rat at 1 mg/kg, iv; assay type: ADME, organism-based; design: time infinity, dose 1 mg/kg, route intravenous; settings: plasma
# Rattus norvegicus [17] = experiment: Reduction of exudates volume in rat reverse passive arthus model at 30 mg/kg, sc relative to control; assay type: functional; design: scale not given: the % may be the effect or the level left; settings: route subcutaneous; in short: as §1
# [18] = Half life in rat at 1 mg/kg, iv; assay type: ADME, organism-based; design: dose 1 mg/kg, route intravenous; settings: in vivo
# [19] = AUC (0-t) in rat at 1 mg/kg, iv; assay type: ADME, organism-based; design: dose 1 mg/kg, route intravenous; settings: plasma
# Rattus norvegicus [20] = experiment: Reduction of exudates volume in rat carrageenan-induced pleurisy model at 90 mg/kg, sc relative to control; assay type: functional; design: scale not given: the % may be the effect or the level left; settings: route subcutaneous
Compound,Ki (B1 bradykinin receptor [2]),IC50 (B1 bradykinin receptor [3]),Ki (B2 bradykinin receptor),other results
COc1ccc2c(c1)c(CC(=O)O)c(C)n2C(=O)c1ccc(Cl)cc1 [INDOMETHACIN],–,–,–,Activity (Rattus norvegicus [1]): Not Active
O=C(C[C@@H](NS(=O)(=O)c1ccc2ccccc2c1)c1ccccc1)N[C@H]1CCc2cc(CN3CCCCC3)ccc21,241 nM,183 nM,13.3 µM,–
O=C(C[C@@H](NS(=O)(=O)c1ccc2ccccc2c1)c1ccccc1)N[C@@H]1CCOc2cc(CN3CCCCC3)ccc21,–,–,> 50 µM,CL/F [4]: 79.6 mL/min/kg; Vd [5]: 7.43 L/kg; Fu (Plasma): 0.032; bioavailability [6]: 106%; Activity (Rattus norvegicus [7]): 10%; Cmax [8]: 825 ng/mL; AUC(0-t) [9]: 1960 ng·h/mL; AUC(0-inf) [10]: 2090 ng·h/mL; Activity (Rattus norvegicus [11]): 26%; half-life [12]: 132 min; MRT [13]: 1.5 h; Tmax [14]: 24 min; concentration (Rattus norvegicus [15]): 125 nM; AUC(0-inf) [16]: 201 ng·h/mL; Activity (Rattus norvegicus [17]): 14%; half-life [18]: 84 min; AUC(0-t) [19]: 194 ng·h/mL; Activity (Rattus norvegicus [20]): 22%
O=C(C[C@@H](NS(=O)(=O)c1ccc2ccccc2c1)c1ccccc1)NC1CCc2cc(CCN3CCCCC3)ccc2C1 (stereo partly drawn),–,325 nM,–,–
O=C(C[C@@H](NS(=O)(=O)c1ccc2ccccc2c1)c1ccccc1)N[C@H]1CCOc2cc(CN3CCCCC3)ccc21,–,–,> 20 µM,–
CN1c2cc(CN3CCCCC3)ccc2[C@@H](NC(=O)C[C@@H](NS(=O)(=O)c2ccc3ccccc3c2)c2ccccc2)CS1(=O)=O,1.3 nM,10.7 nM,35 µM,–
CN1c2cc(CN3CCCCC3)ccc2[C@H](NC(=O)C[C@@H](NS(=O)(=O)c2ccc3ccccc3c2)c2ccccc2)CS1(=O)=O,15.8 nM,14 nM,16 µM,–

# The next lines start with results.
Ki (B1 bradykinin receptor [2]),IC50 (B1 bradykinin receptor [3]),Ki (B2 bradykinin receptor),Compound,other results
17 nM,302 nM,–,C[C@@H](NC(=O)C[C@@H](NS(=O)(=O)c1ccc2ccccc2c1)c1ccccc1)c1ccc(CN2CCCCC2)cc1,–
132 nM,447 nM,–,O=C(C[C@@H](NS(=O)(=O)c1ccc2ccccc2c1)c1ccccc1)NCc1ccc(CN2CCCCC2)cc1,–
–,> 4000 nM,–,O=C(C[C@H](NS(=O)(=O)c1ccc2ccccc2c1)c1ccccc1)NCc1ccc(CN2CCCCC2)cc1,–
–,540 nM,–,O=C(C[C@@H](NS(=O)(=O)c1ccc2ccccc2c1)c1ccccc1)NCCc1ccc(CN2CCCCC2)cc1,–
382 nM,359 nM,56 µM,O=C(CC(NS(=O)(=O)c1ccc2ccccc2c1)c1ccccc1)NCc1ccc(CN2CCCCC2)cc1 (racemic),–
1.6 nM,5.6 nM,49.2 µM,O=C(C[C@@H](NS(=O)(=O)c1ccc2ccccc2c1)c1ccccc1)N[C@@H]1CCc2cc(CN3CCCCC3)ccc21,–
